Experimental data published in ChEMBL document CHEMBL1125829, “1,3,8-trisubstituted xanthines. Effects of substitution pattern upon adenosine receptor A1/A2 affinity” (J Med Chem, 1991).

Key:
Adenosine receptor A1 [1] = target: T1, Adenosine receptor A1 (Rattus norvegicus, UniProt P25099); test: Binding affinity against adenosine A1 receptor in rat cortex by the displacement of [3H]cyclohexyladenosine (CHA).; type: tissue-based
T1 sequence (P25099 whole entry): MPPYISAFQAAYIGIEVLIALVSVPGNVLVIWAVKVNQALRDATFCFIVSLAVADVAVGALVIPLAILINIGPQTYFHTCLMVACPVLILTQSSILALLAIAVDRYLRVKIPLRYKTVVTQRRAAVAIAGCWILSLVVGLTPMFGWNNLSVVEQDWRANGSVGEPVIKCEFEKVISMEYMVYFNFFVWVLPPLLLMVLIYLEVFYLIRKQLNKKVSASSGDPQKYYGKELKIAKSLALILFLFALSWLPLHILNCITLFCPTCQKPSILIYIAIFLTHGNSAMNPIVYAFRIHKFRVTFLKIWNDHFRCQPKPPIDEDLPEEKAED

Adenosine A2 receptor [2] = target: T2, Adenosine A2 receptor (Rattus norvegicus, UniProt P29276+P30543); test: Binding affinity against adenosine A2 receptor in rat striatum by the displacement of [3H]N-ethyladenosine-5''-uronamide(NECA).; type: tissue-based
Adenosine receptor A1 [3] = target: T1, Adenosine receptor A1; test: Binding affinity against Adenosine A1 receptor in rat cortex by displacement of [3H]cyclohexyladenosine (CHA)
How it was run: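 Male Sprague-Dawley rat cerebral cortex membranes, homogenized in 50 mM Tris-HCl pH 7.4, pretreated 30 min at 37 °C with ADA (2 IU/mL), 7.5 mg tissue per tube. 1.0 nM [3H]CHA, 12 xanthine concentrations, triplicates, 2 h at 25 °C; nonspecific with 10 μM 2-chloroadenosine; filtration, scintillation counting.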

Adenosine A2 receptor [4] = target: T2, Adenosine A2 receptor; test: Binding affinity against Adenosine A2 receptor in rat striatum by displacement of [3H]N-ethyladenosine-5''-uronamide(NECA); type: tissue-based
How it was run: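 Male Sprague-Dawley rat striatal membranes, 5 mg tissue, in 50 mM Tris-HCl pH 7.7 with 10 mM MgCl2, 0.1 unit/mL ADA and 50 nM CPA to block A1 sites. 4 nM [3H]NECA, 12 xanthine concentrations, triplicates, 1 h at room temperature; nonspecific with 100 μM CPA; filtration counting. IC50 by log-logit, Ki by Cheng-Prusoff (Kd 4 nM).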

[5] = target: Adenosine receptors; A1 & A2 (Rattus norvegicus) (UniProt P29276+P25099+P30543); test: Ratio of binding affinities for adenosine A2 and A1 receptors; type: protein assay

Ki (Adenosine receptor A1 [1]) [nM]	Ki (Adenosine A2 receptor [2]) [nM]	Ki (Adenosine receptor A1 [3]) [nM]	Ki (Adenosine A2 receptor [4]) [nM]	Ratio [5]	SMILES
0.63					CCCn1c(=O)c2nc(-c3ccc(O)cc3)[nH]c2n(CCC)c1=O
0.85	247				CCCn1c(=O)n(C)c(=O)c2[nH]c(C3CCCC3)nc21
		11.6	347	30	CCCn1c(=O)c2nc(-c3cccnc3)[nH]c2n(CCC)c1=O
	85.1				CCCn1c(=O)c2nc(/C=C/c3ccccc3)[nH]c2n(CCC)c1=O
		6.4	315	49	CCCn1c(=O)c2nc(-c3ccsc3)[nH]c2n(C)c1=O
	93.3				CCCn1c(=O)n(C)c(=O)c2[nH]c(-c3ccccc3)nc21
27.6	3760				CCCn1c(=O)c2nc(-c3ccncc3)[nH]c2n(C)c1=O
		72.8	1200	16	CCCn1c(=O)n(C)c(=O)c2[nH]c(-c3cccnc3)nc21
5.02	995				CCCn1c(=O)c2nc(C3CCCCC3)[nH]c2n(C)c1=O
		9.68	719	74	CCCn1c(=O)c2nc(-c3cccs3)[nH]c2n(C)c1=O
	553				CCCn1c(=O)c2nc(-c3ccccc3)[nH]c2n(C)c1=O
1.06	1010				CCCn1c(=O)c2nc(C3CCCC3)[nH]c2n(C)c1=O
	644				Cn1c(=O)c2nc(-c3ccccc3)[nH]c2n(C)c1=O [8-PHENYL THEOPHYLLINE]
21.8	476				CCCn1c(=O)n(C)c(=O)c2[nH]c(-c3ccncc3)nc21
		4.68	70.3	15	CCCn1c(=O)n(C)c(=O)c2[nH]c(-c3ccsc3)nc21
3.23	136				CCCn1c(=O)c2nc(-c3ccncc3)[nH]c2n(CCC)c1=O
275	1440				CCCn1c(=O)c2nc(CCc3ccccc3)[nH]c2n(C)c1=O

Ki (Adenosine receptor A1 [1]) [nM]	Ki (Adenosine A2 receptor [2]) [nM]	Ki (Adenosine receptor A1 [3]) [nM]	Ki (Adenosine A2 receptor [4]) [nM]	Ratio [5]	SMILES
		3.2			CCCn1c(=O)c2[nH]c(-c3cccs3)nc2n(CCC)c1=O
259	1050				CCCn1c(=O)n(C)c(=O)c2[nH]c(CCc3ccccc3)nc21
	46.5				CCCn1c(=O)n(C)c(=O)c2[nH]c(/C=C/c3ccccc3)nc21
2.54	81.5				CCCn1c(=O)n(C)c(=O)c2[nH]c(-c3ccc(O)cc3)nc21
13.9	254				CCCn1c(=O)n(C)c(=O)c2[nH]c(-c3ccc(C#N)cc3)nc21
4.48	189				CCCn1c(=O)c2nc(-c3ccc(C#N)cc3)[nH]c2n(CCC)c1=O
57.8	593				CCCn1c(=O)c2nc(CCc3ccccc3)[nH]c2n(CCC)c1=O
8.93	329				CCCn1c(=O)n(C)c(=O)c2[nH]c(-c3cccs3)nc21
2.04	39.4				CCCn1c(=O)c2nc(-c3ccsc3)[nH]c2n(CCC)c1=O
49.6	58				CCCn1c(=O)c2nc(/C=C/c3ccccc3)[nH]c2n(C)c1=O
			3100	44	CCCn1c(=O)c2nc(-c3cccnc3)[nH]c2n(C)c1=O
1.81	403				CCCn1c(=O)n(C)c(=O)c2[nH]c(C3CCCCC3)nc21
1.28	263				CCCn1c(=O)c2nc(-c3ccc(O)cc3)[nH]c2n(C)c1=O
			173	54	CCCn1c(=O)c2nc(-c3cccs3)[nH]c2n(CCC)c1=O
5.95	446				CCCn1c(=O)c2nc(-c3ccc(C#N)cc3)[nH]c2n(C)c1=O
		70.2			CCCn1c(=O)c2[nH]c(-c3cccnc3)nc2n(C)c1=O
